Compound activity deposited in PubChem by several laboratories.
CSC inhib = cancer stem cell viability inhibitors, primary screen, luminescence; AID 2717, 2010; cancer stem cell-like cells viability; inhibition, % at 7.5 µM; 300,000 tested, 1.1% active; in the data active = inhibition above about 75%; inconclusive = no clear call, values can overlap the other calls; tested in HMLE shEcad cells
T cruzi inh = inhibitors of intracellular T. cruzi growth, primary screen, luminescence, NIH3T3 host cells | 300,000 tested, 1.4% active | T. cruzi beta-gal in NIH3T3, 90 h | inhibition, % (no concentration beside the values);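 active = mean inhibition across valid replicates above about 55%, limit read from the data; inconclusive = mean below that limit but half or more replicates reach it; inactive = mean below it, under half of replicates reach it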;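 note: signal also drops with host cell toxicity which is not excluded here; 0% = plate median of DMSO wells and 100% = zero luminescence signal; higher percent means less beta-gal luminescence so fewer parasites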
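System: NIH/3T3 fibroblasts plus reporter T. cruzi. Medium: DMEM plus 2% FBS. Probe or stimulus: 5000 reporter trypomastigotes per well. Compound: single 50 nL compound addition per well in DMSO. Incubation: co-culture of at least 90 h after 3 h attachment. Detection: GalScreen β-gal luminescence, detergent lysis, 60 min. Evaluation: parasite load inhibition, %.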
Calb FLC = C. albicans growth inhibition with fluconazole, primary screen, CaCi-2 strain, Alamar Blue fluorescence | C. albicans CaCi-2 (fluconazole-resistant clinical isolate) + fluconazole, 48 h | growth inhibition, % (no concentration beside the values) | 300,000 tested, 0.57% active;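 active = growth inhibition above about 58% in most replicates, limit read from the data, passing the limit was not always enough; inconclusive = exactly half the replicates above a set limit; inactive = most replicates below a set limit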;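 note: all wells also contain fluconazole at 8 µg/ml as a sub-toxic cotreatment; 0% = median of DMSO wells and 100% = median of geldanamycin control wells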
Beta apoptosis = inhibitors of cytokine-induced beta cell apoptosis, primary screen, luminescence; AID 435005, 2010; 300,000 tested, 0.8% active; INS-1E cytokine-induced death, ATP luminescence, 48 h; percent of positive-control rescue, neutral wells zero; protection from apoptosis, % (concentration not given with the values);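 active = Every replicate reaches about 75%, or at least half do and their mean reaches it too, limit read from the data; inconclusive = At least half of replicates reach the limit but their mean does not; inactive = Under half of replicates reach the limit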;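 note: 0% = cytokine-treated negative control wells and 100% = positive control rescue; higher means more ATP so stronger rescue from cytokine killing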
SKKanGAS inh = S. pyogenes SKKanGAS growth inhibitors in kanamycin, primary screen, streptokinase expression inhibitor project, SKKanGAS strain, BacTiter-Glo luminescence; 6 h; inhibition, % at 7.5 µM; 300,000 tested, 1.3% active; AID 1662, 2009;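 active = mean replicate score, as percent of positive control median, at least 50; inconclusive = mean below 50 but one replicate at or above 50; inactive = mean and every replicate below 50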;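 note: strain carries kanamycin resistance gene driven by streptokinase promoter and grows in 40 µg/ml kanamycin; loss of luminescence reflects streptokinase promoter inhibition or plain growth inhibition; 0% = median of DMSO wells and 100% = positive control at its reference dose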
Mdm2 MdmX PPI = inhibitors of human Mdm2-MdmX association, primary screen, cell-based, luminescence, split luciferase, SaOS-2, uHTS; Protein Mdm4 (Homo sapiens) + E3 ubiquitin-protein ligase Mdm2 (Homo sapiens), …; 330,000 tested, 3% active; AID 485346, 2010; inhibition, % at 8 µM; SaOS-2 split-luciferase Mdm2/MdmX complementation;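 active = inhibition of at least 50% at 8 µM in the primary screen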
Target sequence (O15151 whole entry, looked up): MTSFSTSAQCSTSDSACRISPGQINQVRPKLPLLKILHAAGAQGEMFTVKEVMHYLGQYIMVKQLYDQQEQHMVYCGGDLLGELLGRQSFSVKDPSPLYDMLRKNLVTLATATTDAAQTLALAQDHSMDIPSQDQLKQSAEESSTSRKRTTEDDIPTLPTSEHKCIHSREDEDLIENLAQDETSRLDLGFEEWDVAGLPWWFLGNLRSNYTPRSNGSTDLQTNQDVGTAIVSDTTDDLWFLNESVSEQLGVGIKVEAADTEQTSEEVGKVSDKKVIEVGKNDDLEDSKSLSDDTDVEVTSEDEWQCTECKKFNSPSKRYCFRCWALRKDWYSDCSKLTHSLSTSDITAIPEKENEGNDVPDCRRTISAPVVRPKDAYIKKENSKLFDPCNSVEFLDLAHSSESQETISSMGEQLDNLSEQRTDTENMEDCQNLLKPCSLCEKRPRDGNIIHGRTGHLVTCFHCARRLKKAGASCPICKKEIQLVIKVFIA
Target sequence (Q00987 whole entry, looked up): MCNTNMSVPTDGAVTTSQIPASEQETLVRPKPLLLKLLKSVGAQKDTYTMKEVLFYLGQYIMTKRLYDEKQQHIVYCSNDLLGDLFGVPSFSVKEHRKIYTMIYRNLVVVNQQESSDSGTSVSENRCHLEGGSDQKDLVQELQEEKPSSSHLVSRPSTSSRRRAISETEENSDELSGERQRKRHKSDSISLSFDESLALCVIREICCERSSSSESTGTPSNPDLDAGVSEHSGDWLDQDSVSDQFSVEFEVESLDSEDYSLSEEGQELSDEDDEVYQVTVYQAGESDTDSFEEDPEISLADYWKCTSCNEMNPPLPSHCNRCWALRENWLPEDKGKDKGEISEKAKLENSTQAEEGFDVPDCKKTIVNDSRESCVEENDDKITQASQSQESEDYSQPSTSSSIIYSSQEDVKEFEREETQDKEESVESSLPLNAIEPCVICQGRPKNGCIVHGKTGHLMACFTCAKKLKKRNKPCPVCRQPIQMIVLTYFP
An asterisk follows results filed as active; ? = inconclusive; . = no result given. Hits are enriched below; roughly 5.7% of the tested compounds scored in any of these assays.

SMILES	CSC inhib	T cruzi inh	Calb FLC	Beta apoptosis	SKKanGAS inh	Mdm2 MdmX PPI
Cc1ccccc1Cn1cc(S(=O)(=O)c2ccc(C(C)C)cc2)c(=O)c2cc3c(cc21)OCO3	3	43	6	10	-9	-36
CN(CC(=O)Nc1ccc(Cl)c(C(F)(F)F)c1)C(=O)c1cccc2cccnc12	.	.	.	2	.	-1
CCOc1ccc(C2(C)CC(=O)N(C)C2=O)cc1 (configuration not stated)	-14	-17	4	.	11	6
COc1ccc(CNC(=O)CN(C(=O)CCC(=O)Nc2ccccn2)c2cccc(C)c2C)cc1	-12	15	-1	0	-8	21
CCOc1ccc(C(=O)c2ccc([N+](=O)[O-])cc2Cl)cc1	-5	60*	36	-2	1	20
Cn1nc(C(C)(C)C)cc1C(=O)NCc1cc(F)cc2c1OCOC2	-12	.	-8	102*	-8	25
CC(C)(C)c1ccc(-n2ncc3c2CCCC3NC(=O)C2(C(N)=O)CC2)cc1 (configuration not stated)	20	-8	-9	78*	-2	15
CN1CCN(CC(O)(c2ccc(Cl)cc2)c2ccc(Cl)cc2)CC1	15	33	-2	.	1	36
CCOC(=O)Cn1c(-c2ccccc2)cc(SC)c(C#N)c1=O	-17	-6	1	-10	4	0
CC1=C(C(=O)NC2CCCc3c2cnn3-c2cccc(C)c2C)OCCO1 (configuration not stated)	14	7	-1	71	22	9
COc1cc(C(=O)NNC(=O)c2cc(S(=O)(=O)N(C)C)ccc2N2CCCC2)cc(OC)c1OC	.	.	.	0	.	15
Cc1ccc(/C=C/C(=O)NCCc2ccccc2)o1	75*	-22	3	-9	-7	-41
CC(=O)Nc1ccc(N2CCCCC2)c(C(=O)Nc2cccc(C)c2)c1	-1	12	94*	-1	17	19
CCOC(=O)c1c(NC(=O)CSc2nnc(-c3ccncc3)n2Cc2ccco2)sc(C)c1C	-3	70*	21	5	21	36
COc1ccc(-c2nc(-c3ccccc3)ncc2S(C)(=O)=O)cc1	5	10	2	-2	-18	-14
CN(C)S(=O)(=O)c1cccc(COC(=O)CCNC(=O)c2ccc([N+](=O)[O-])cc2)c1	.	.	.	.	.	16
CC(=O)c1c(C)[nH]c(C(=O)OCc2cccc(Cl)c2)c1C	24	21	29	75*	4	31
COc1ccc(C(=O)Nc2cccc(-c3ccc(N4CCOCC4)nn3)c2)cc1	.	3	20	13	52*	-47
S=C(NCc1ccc(Cl)cc1)NC1CCN(Cc2ccccc2)CC1	-5	60*	-5	8	-1	29
COc1ccc(-c2cc3nc(C)c(CCC(=O)NCc4ccc(F)cc4)c(C)n3n2)c(OC)c1	-11	60*	-31	10	2	0
CCn1cc(C(=O)NCc2ccc3c(c2)OCO3)c(=O)c2cc(F)c(N3CCN(C(=O)c4ccco4)CC3)cc21	26	24	3	27	54*	38
CC(C)C1C(C#N)=C(N)Oc2n[nH]c(-c3cccs3)c21 (configuration not stated)	8	2	25	-2	-4	-5
O=C(OCC(=O)C12CC3CC(CC(C3)C1)C2)c1ccc(O)cc1O	-12	7	3	9	12	12
Cn1c2ccccc2c(=O)c2c(=O)n(Cc3ccco3)c(-c3ccc(Cl)cc3Cl)nc21	-10	64*	33	1	9	26
Cc1ccc(-c2cc(-c3ccccc3)nc(NN)n2)cc1	83*	11	9	1	43	44
Nc1nc(NC(=O)c2ccc(Cl)cc2)nn1-c1ccccc1	12	-7	-5	0	-6	-5
C[C@@]12C(=O)N(CC3CC3)CC(=O)N1[C@H](C1CC1)[C@@H]1C(=O)N(c3ccccc3)C(=O)[C@@H]12	0	0	-7	-6	5	22
Cc1ccc(-c2c[n+](Cc3cccc(Cl)c3)c3n2CCC3)cc1	.	67*	0	.	0	7
